Assay [1] concerns MCF7. Kind of assay: Induction of cell cycle arrest in human MCF7 cells assessed as increase in sub-2N cell population measured upto 5000 nM measured for 7 to 10 days by propidium iodide staining based flow cytometric analysis. The format is functional. The note with it: time 7-10 day. (A flow cytometer gives signals particle by particle.)
Assay [2] has as its system Z-138. The assay can be described thus: Antitumor activity against human Z138 cells xenografted in po dosed mouse measured for 21 days. The note with it: dose lower […], dose upper 200.0 mg/kg, time 21.0 day. The format is functional, organism-based. (Xenograft models place foreign cells or tissue in a host animal.)
For assay [3], the system named is Z-138. Kind of assay: Antitumor activity against human Z138 cells xenografted in mouse at 25 to 50 mg/kg, po BID measured at 14 to 21 days. The format is functional, organism-based. The note with it: dose lower […], dose upper 50.0 mg/kg, time 14-21 day.
Assay [4] concerns Z-138. The assay can be described thus: Antitumor activity against human Z138 cells xenografted in mouse assessed as reduction in tumor volume at 50 to 100 mg/kg, po BID measured for 10 days. The format is functional, organism-based. The note with it: dose 50-100 mg/kg, time 10.0 day.
In assay [5] the test system is Z-138. Kind of assay: Antitumor activity against human Z138 cells xenografted in mouse assessed as reduction in tumor volume at 200 mg/kg, po qd pretreated for 21 days followed by treatment holiday for 10 days and further compound treatment for 2 weeks starting from day 32 followed by 1 week treatment holiday. The format is functional, organism-based. Conditions: time 52.0 day.

Assay [6] addresses Apoptosis regulator BAX (Homo sapiens) (UniProt Q07812). The assay can be described thus: In vivo inhibition of PRMT5 in human Z138 cells xenografted in mouse assessed as increase in BAX expression at 100 mg/kg, po BID measured for 7 days. The format is functional, organism-based. Conditions: Z-138, time 7.0 day.
In assay [7] the test system is DoTc2-4510. Kind of assay: Antiproliferative activity against human DoTc2-4510 cells assessed as cell growth inhibition incubated for 10 days. The format is functional. The note with it: DoTc2-4510, 240 h, time 10 day. In outline: (§1)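 Outsourced panel run in 384-well plates. Cells were grown in RPMI-1640/10% FBS or a special medium at 37°C, 5% CO2. Compound was added 24 h after seeding as a 10-point, 3.16-fold series in 0.1% DMSO. Medium was refreshed and cells re-dosed at 168 h, with a time-zero plate kept. At 240 h cells were fixed, nuclei stained and imaged. gIC50 is growth midway between untreated and time zero, from a 4-parameter fit.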

Assay [8] concerns HeLa. The assay can be described thus: Antiproliferative activity against human HeLa cells assessed as cell growth inhibition incubated for 10 days. The format is functional. Conditions: 240 h, time 10 day. In outline: as §1
In assay [9] the test system is SW-620. The assay can be described thus: Antiproliferative activity against human SW620 cells assessed as cell growth inhibition incubated for 10 days. The format is functional. Conditions: SW-620, 240 h, time 10 day.
The subject of assay [10] is SW-403. Kind of assay: Antiproliferative activity against human SW403 cells assessed as cell growth inhibition incubated for 10 days. The format is functional. The note with it: SW-403, 240 h, time 10 day.
Assay [11] can be described thus: Antiproliferative activity against human OE21 cells assessed as cell growth inhibition incubated for 10 days. The format is functional. The note with it: OE21, 240 h, time 10 day.
Assay [12] deals with OE33. Kind of assay: Antiproliferative activity against human OE33 cells assessed as cell growth inhibition incubated for 10 days. The format is functional. Conditions: OE33, 240 h, time 10 day.
Assay [13] deals with Detroit 562. Kind of assay: Antiproliferative activity against human Detroit 562 cells assessed as cell growth inhibition incubated for 10 days. The format is functional. Conditions: Detroit 562, 240 h, time 10 day. In outline: as §1
Assay [14] has as its system 769-P. The assay can be described thus: Antiproliferative activity against human 769-P cells assessed as cell growth inhibition incubated for 10 days. The format is functional. The note with it: 240 h, time 10 day. In outline: (§2)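 Cells kept in RPMI-1640 with 10% FBS, 2 mM L-alanyl-L-glutamine and 1 mM Na pyruvate (or a special medium) at 37°C, 5% CO2. Compound added 24 h after seeding, 10 concentrations in 3.16-fold dilution, 0.1% DMSO final. Medium replaced and cells re-dosed at 168 h; 240 h incubation. Nuclei fixed, dye-stained and imaged. gIC50 = growth midway between untreated and time-zero cell counts, from a 4-parameter fit.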

Assay [15] concerns Hs 695T. The assay can be described thus: Antiproliferative activity against human Hs 695T cells assessed as cell growth inhibition incubated for 10 days. The format is functional. The note with it: 240 h, time 10 day. The essentials:
(§3)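 Eurofins panel, 384-well. Cells kept in RPMI-1640 with 10% FBS, 2 mM L-alanyl-L-glutamine and 1 mM Na pyruvate, or in a special medium, at 37°C under 5% CO2. Compound added 24 h after seeding as 10 concentrations in 3.16-fold steps, 0.1% DMSO final. Medium replaced and compound re-dosed at 168 h. After 240 h, cells fixed and nuclei stained for imaging. gIC50 = growth midway between untreated cells and time-zero count.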

For assay [16], the system named is Hs 294T. Kind of assay: Antiproliferative activity against human Hs294T cells assessed as cell growth inhibition incubated for 10 days. The format is functional. Conditions: 240 h, time 10 day. In outline: as §3
The nature of assay [17]: Antiproliferative activity against human A7 cells assessed as cell growth inhibition incubated for 10 days. The format is functional. The note with it: A7, 240 h, time 10 day. In outline: as §2
Assay [18] has as its system MeWo. The assay can be described thus: Antiproliferative activity against human MeWo cells assessed as cell growth inhibition incubated for 10 days. The format is functional. The note with it: 240 h, time 10 day.
For assay [19], the system named is SK-MEL3. The assay can be described thus: Antiproliferative activity against human SK-MEL3 cells assessed as cell growth inhibition incubated for 10 days. The note with it: SK-MEL3, 240 h, time 10 day. The format is functional.
The subject of assay [20] is CHP-212. The assay can be described thus: Antiproliferative activity against human CHP-212 cells assessed as cell growth inhibition incubated for 10 days. The format is functional. The note with it: CHP-212, 240 h, time 10 day. The essentials:
as §2

In assay [21] the test system is ChaGo-K-1. Kind of assay: Antiproliferative activity against human ChaGo-K-1 cells assessed as cell growth inhibition incubated for 10 days. Conditions: ChaGo-K-1, 240 h, time 10 day. The format is functional. In outline: as §1
For assay [22], the system named is NCI-H441. Kind of assay: Antiproliferative activity against human NCI-H441 cells assessed as cell growth inhibition incubated for 10 days. Conditions: NCI-H441, 240 h, time 10 day. The format is functional.
The test system of assay [23] is SK-MES-1. The assay can be described thus: Antiproliferative activity against human SK-MES-1 cells assessed as cell growth inhibition incubated for 10 days. The format is functional. Conditions: SK-MES-1, 240 h, time 10 day.
The subject of assay [24] is NCI-H520. Kind of assay: Antiproliferative activity against human NCI-H520 cells assessed as cell growth inhibition incubated for 10 days. Conditions: NCI-H520, 240 h, time 10 day. The format is functional.
The subject of assay [25] is MIA PaCa-2. The assay can be described thus: Antiproliferative activity against human MIA PaCa-2 cells assessed as cell growth inhibition incubated for 10 days. Conditions: MIA PaCa-2, 240 h, time 10 day. The format is functional.
In assay [26] the test system is Capan-2. The assay can be described thus: Antiproliferative activity against human Capan-2 cells assessed as cell growth inhibition incubated for 10 days. The format is functional. The note with it: Capan-2, 240 h, time 10 day. In outline:
as §1

Assay [27] concerns PC-3. The assay can be described thus: Antiproliferative activity against human PC-3 cells assessed as cell growth inhibition incubated for 10 days. The format is functional. The note with it: PC-3, 240 h, time 10 day.
For assay [28], the system named is G-401. Kind of assay: Antiproliferative activity against human G-401 cells assessed as cell growth inhibition incubated for 10 days. The format is functional. The note with it: G-401, 240 h, time 10 day. In outline: as §1
Assay [29] has as its system SK-LMS-1. Kind of assay: Antiproliferative activity against human SK-LMS-1 cells assessed as cell growth inhibition incubated for 10 days. Conditions: SK-LMS-1, 240 h, time 10 day. The format is functional.
Assay [30] deals with DMS-114. The assay can be described thus: Antiproliferative activity against human DMS-114 cells assessed as cell growth inhibition incubated for 10 days. The format is functional. Conditions: DMS-114, 240 h, time 10 day. In outline:
as §1

In assay [31] the test system is BHT-101. The assay can be described thus: Antiproliferative activity against human BHT-101 cells assessed as cell growth inhibition incubated for 10 days. The format is functional. Conditions: BHT-101, 240 h, time 10 day. In outline:
as §2

The test system of assay [32] is SW 962. Kind of assay: Antiproliferative activity against human SW 962 cells assessed as cell growth inhibition incubated for 10 days. The format is functional. The note with it: SW 962, 240 h, time 10 day.

Molecules are shown by their SMILES. Calls of active or inactive are those of the source. The calls are words filed in the database; no cut-off is given here.

Apoptosis regulator BAX (Homo sapiens), sequence (Q07812 whole entry): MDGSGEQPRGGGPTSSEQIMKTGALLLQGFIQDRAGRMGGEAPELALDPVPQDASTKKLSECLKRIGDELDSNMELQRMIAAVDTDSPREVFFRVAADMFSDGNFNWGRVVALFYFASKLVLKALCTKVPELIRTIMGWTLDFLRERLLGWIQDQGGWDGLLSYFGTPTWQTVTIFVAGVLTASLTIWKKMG

For the molecule `CC(=O)N1CCC(Nc2cc(C(=O)NC[C@H](O)CN3CCc4ccccc4C3)ncn2)CC1` [PEMRAMETOSTAT], the outcome in [1], in [4] and in [5] was Active. The Activity entry in assay [2] is “Dose-Dependent Effect”. Besides, in assay [3], the result was inactive. The inhibition entry in [6] was “Active”.
One may read the GI50 as the concentration at which growth is held to half of that of the control. As for `O=C(NC[C@H](O)CN1CCc2ccccc2C1)c1ccnc(NC2CCC2)c1`, the GI50 is 95.8 nM in [7]; 230 nM in assay [8]; 5640 nM in assay [9]; 153 nM in [10]; 146 nM in [11]; 231 nM in [12]. Further, the GI50 in assay [13] was found to be 104 nM; in assay [14] it was 203 nM; in [15] it was 602 nM; in assay [16], 12.3 nM; in assay [17], 36.7 nM; in [18], 249 nM. Besides, the GI50 was determined as 181 nM in assay [19]; 24 nM in [20]; 1190 nM in assay [21]; 556 nM in assay [22]; 807 nM in [23]; 15.6 nM in assay [24]. In addition, the GI50 in [25] turned out to be 158 nM; in [26], 69.7 nM; in assay [27], 873 nM; in assay [28] it was 38.4 nM; in assay [29], 113 nM; in assay [30], 1010 nM. Further, the GI50 was determined as 214 nM in assay [31] and 203 nM in assay [32].

Values taken from ChEMBL document CHEMBL5653630, “Activation of the p53-MDM4 regulatory axis defines the anti-tumour response to PRMT5 inhibition through its role in regulating cellular splicing” (Sci Rep, 2018).
